Columns and labels:
Type in all cases: functional
SK-MEL-28 [1] = test: Growth inhibition of human SK-MEL-28 cells incubated for 48 hrs by sulforhodamine B assay
In short: (§1)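 NCI DTP 60-line human tumour panel. Dose-response curves were run only for ligands active in the initial 10 µM screen. GI50 (concentration giving 50% of maximal inhibition of proliferation) and TGI (concentration giving total growth inhibition) were derived from these curves.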

OVCAR-4 = test: Growth inhibition of human OVCAR-4 cells assessed as cell growth at 0.1 uM incubated for 48 hrs by sulforhodamine B assay relative to control; conditions: read-out: Activity
KM12 [2] = test: Growth inhibition of human KM12 cells assessed as cell growth at 1 uM incubated for 48 hrs by sulforhodamine B assay relative to control; conditions: read-out: Activity
DU-145 = test: Growth inhibition of human DU-145 cells assessed as cell growth at 0.1 uM incubated for 48 hrs by sulforhodamine B assay relative to control; conditions: read-out: Activity
In short: (§2)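 NCI Developmental Therapeutics Program NCI60 panel. Compounds that were active in the 10 µM one-dose screen went on to dose–response testing. Growth at each concentration is expressed relative to untreated control (100%). GI50 (concentration giving 50% of maximal inhibition of proliferation) and TGI (concentration giving total growth inhibition) were derived from the curves.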

SK-MEL-28 [3] = test: Growth inhibition of human SK-MEL-28 cells assessed as cell growth at 1 uM incubated for 48 hrs by sulforhodamine B assay relative to control; conditions: read-out: Activity
NCI-H23 = test: Growth inhibition of human NCI-H23 cells assessed as cell growth at 100 uM incubated for 48 hrs by sulforhodamine B assay relative to control; conditions: read-out: Activity
SK-MEL-2 [4] = test: Growth inhibition of human SK-MEL-2 cells assessed as cell growth at 100 uM incubated for 48 hrs by sulforhodamine B assay relative to control; conditions: read-out: Activity
M14 = test: Growth inhibition of human M14 cells assessed as cell growth at 0.01 uM incubated for 48 hrs by sulforhodamine B assay relative to control; conditions: read-out: Activity
A549 = test: Growth inhibition of human A549/ATCC cells assessed as cell growth at 1 uM incubated for 48 hrs by sulforhodamine B assay relative to control; conditions: read-out: Activity; in short: as §2
786-0 = test: Growth inhibition of human 786-0 cells assessed as cell growth at 0.1 uM incubated for 48 hrs by sulforhodamine B assay relative to control; conditions: read-out: Activity; in short: as §2
OVCAR-8 = test: Growth inhibition of human OVCAR-8 cells assessed as cell growth at 1 uM incubated for 48 hrs by sulforhodamine B assay relative to control; conditions: read-out: Activity
OVCAR-5 = test: Growth inhibition of human OVCAR-5 cells incubated for 48 hrs by sulforhodamine B assay; in short: as §1
SK-OV-3 = test: Growth inhibition of human SK-OV-3 cells assessed as cell growth at 1 uM incubated for 48 hrs by sulforhodamine B assay relative to control; conditions: read-out: Activity
SR = test: Growth inhibition of human SR cells assessed as cell growth at 1 uM incubated for 48 hrs by sulforhodamine B assay relative to control; conditions: read-out: Activity
HOP-92 = test: Growth inhibition of human HOP-92 cells assessed as cell growth at 100 uM incubated for 48 hrs by sulforhodamine B assay relative to control; conditions: read-out: Activity
SF-268 = test: Growth inhibition of human SF-268 cells assessed as cell growth at 100 uM incubated for 48 hrs by sulforhodamine B assay relative to control; conditions: read-out: Activity
HCC 2998 = test: Growth inhibition of human HCC 2998 cells assessed as cell growth at 0.01 uM incubated for 48 hrs by sulforhodamine B assay relative to control; conditions: read-out: Activity; in short: as §2
HCT-15 [5] = test: Growth inhibition of human HCT-15 cells assessed as cell growth at 100 uM incubated for 48 hrs by sulforhodamine B assay relative to control; conditions: read-out: Activity
KM12 [6] = test: Growth inhibition of human KM12 cells assessed as cell growth at 0.1 uM incubated for 48 hrs by sulforhodamine B assay relative to control; conditions: read-out: Activity
NCI-H322M = test: Growth inhibition of human NCI-H322M cells assessed as cell growth at 0.1 uM incubated for 48 hrs by sulforhodamine B assay relative to control; conditions: read-out: Activity
SK-MEL-2 [7] = test: Growth inhibition of human SK-MEL-2 cells incubated for 48 hrs by sulforhodamine B assay; in short: as §1
LOX IMVI [8] = test: Growth inhibition of human LOX IMVI cells assessed as cell growth at 0.01 uM incubated for 48 hrs by sulforhodamine B assay relative to control; conditions: read-out: Activity
CAKI-1 = test: Growth inhibition of human CAKI-1 cells assessed as cell growth at 0.1 uM incubated for 48 hrs by sulforhodamine B assay relative to control; conditions: read-out: Activity; in short: as §2
OVCAR-3 = test: Growth inhibition of human OVCAR-3 cells assessed as cell growth at 1 uM incubated for 48 hrs by sulforhodamine B assay relative to control; conditions: read-out: Activity
TK-10 = test: Growth inhibition of human TK-10 cells assessed as cell growth at 0.1 uM incubated for 48 hrs by sulforhodamine B assay relative to control; conditions: read-out: Activity
SW-620 = test: Growth inhibition of human SW-620 cells assessed as cell growth at 100 uM incubated for 48 hrs by sulforhodamine B assay relative to control; conditions: read-out: Activity
HCT-15 [9] = test: Growth inhibition of human HCT-15 cells assessed as cell growth at 0.01 uM incubated for 48 hrs by sulforhodamine B assay relative to control; conditions: read-out: Activity
SF-539 = test: Growth inhibition of human SF-539 cells assessed as cell growth at 0.1 uM incubated for 48 hrs by sulforhodamine B assay relative to control; conditions: read-out: Activity
HCT-116 = test: Growth inhibition of human HCT-116 cells assessed as cell growth at 1 uM incubated for 48 hrs by sulforhodamine B assay relative to control; conditions: read-out: Activity
MDA-MB-231 = test: Growth inhibition of human MDA-MB-231 cells assessed as cell growth at 1 uM incubated for 48 hrs by sulforhodamine B assay relative to control; conditions: read-out: Activity
LOX IMVI [10] = test: Growth inhibition of human LOX IMVI cells incubated for 48 hrs by sulforhodamine B assay
In short: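 NCI60 panel at the NCI Developmental Therapeutics Program. Only compounds active in the 10 µM screen went to dose-response testing. GI50, the concentration giving 50% of maximal inhibition of proliferation, and TGI, the concentration giving total growth inhibition, were derived from the dose-response curves.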

SK-MEL-5 = test: Growth inhibition of human SK-MEL-5 cells incubated for 48 hrs by sulforhodamine B assay; in short: as §1
LOX IMVI [11] = test: Growth inhibition of human LOX IMVI cells assessed as cell growth at 100 uM incubated for 48 hrs by sulforhodamine B assay relative to control; conditions: read-out: Activity
U-251 = test: Growth inhibition of human U-251 cells assessed as cell growth at 0.01 uM incubated for 48 hrs by sulforhodamine B assay relative to control; conditions: read-out: Activity
MDA-MB-468 = test: Growth inhibition of human MDA-MB-468 cells assessed as cell growth at 1 uM incubated for 48 hrs by sulforhodamine B assay relative to control; conditions: read-out: Activity

## COc1cccc(NC(=O)c2sc3nc4c(cc3c2N)CN(Cc2ccccc2)CC4)c1
SK-MEL-28 [1]
  GI50: 2800 nM
  LC50: > 100 µM
  TGI: 29.7 µM
OVCAR-4
  growth at 0.1 µM: 93%
KM12 [2]
  growth at 1 µM: 64%
DU-145
  growth at 0.1 µM: 104%
SK-MEL-28 [3]
  growth at 1 µM: 68%
NCI-H23
  growth at 100 µM: -19%
SK-MEL-2 [4]
  growth at 100 µM: -28%
M14
  growth at 0.01 µM: 96%
A549
  growth at 1 µM: 88%
786-0
  growth at 0.1 µM: 93%
OVCAR-8
  growth at 1 µM: 90%
OVCAR-5
  GI50: 36.9 µM
  TGI: > 100 µM
OVCAR-5; read-out: LC50 (the source's name)
  CC50: > 100 µM
SK-OV-3
  growth at 1 µM: 81%
SR
  growth at 1 µM: 25%
HOP-92
  growth at 100 µM: -38%
SF-268
  growth at 100 µM: -40%
HCC 2998
  growth at 0.01 µM: 97%
HCT-15 [5]
  growth at 100 µM: 6%
KM12 [6]
  growth at 0.1 µM: 98%
NCI-H322M
  growth at 0.1 µM: 96%
SK-MEL-2 [7]
  GI50: 10.3 µM
  LC50: > 100 µM
  TGI: 44.5 µM
LOX IMVI [8]
  growth at 0.01 µM: 97%
CAKI-1
  growth at 0.1 µM: 91%
OVCAR-3
  growth at 1 µM: 82%
TK-10
  growth at 0.1 µM: 104%
SW-620
  growth at 100 µM: -5%
HCT-15 [9]
  growth at 0.01 µM: 92%
SF-539
  growth at 0.1 µM: 92%
HCT-116
  growth at 1 µM: 59%
MDA-MB-231
  growth at 1 µM: 78%
LOX IMVI [10]
  GI50: 4.09 µM
  LC50: > 100 µM
  TGI: 43.5 µM
SK-MEL-5
  GI50: 2150 nM
  LC50: > 100 µM
  TGI: 31.9 µM
LOX IMVI [11]
  growth at 100 µM: -15%
U-251
  growth at 0.01 µM: 99%
MDA-MB-468
  growth at 1 µM: 64%

— ChEMBL document CHEMBL4715736, “Identification of anticancer agents based on the thieno[2,3-b]pyridine and 1H-pyrazole molecular scaffolds” (2016)
